Screening results (PubChem BioAssay)
An excerpt weighted towards active compounds, which were near 1% of everything screened.
CaV13 ICDI inh = Primary screen for inhibitors of IQ motif and Ca2+-dependent inactivation inhibitor domain binding in CACNA1D, Förster resonance energy transfer in living cells, …; HEK cells, CFP/YFP FRET ICDI-IQ, plate reader, 10 min; percent FRET-ratio fall versus neutral wells; inhibition, % at 12.3 µM; 340,000 compounds, 0.098% hits;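 active = mean replicate inhibition of at least 30% and at least 1% of replicates passing that level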
GSIS activator = primary screen for activators of insulin secretion dependent on glucose, INS-1E cells, GLuc reporter luminescence. activation, % at 16.6 µM. 370,000 compounds, 0.61% hits. AID 743287. INS-1E GLuc reporter insulin secretion, 2-3 h;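 active = lowest replicate activation of at least 40%, so every replicate reaches that level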
GAA850 FXN act = frataxin GAA850 promoter activation. HEK293 lucGAA850 FXN promoter luciferase reporter, 24 h; percent of 10 µM SAHA response. 360,000 compounds, 0.56% hits. activation, % at 6 µM;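 active = activation above the average of all compounds screened plus 3 SD, cutoff fixed separately per campaign, cut at about 7.5% in these data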
Xi reactivation = reactivates the inactive X chromosome in mouse fibroblasts; XiGFP mouse fibroblasts, % GFP-positive cells imaging, 3 d; cells co-treated with 5-aza-dC sensitizer; scaled so ellipticine positive control = 100%; 360,000 compounds, 0.055% hits; activation, % at 7.58 µM;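 active = mean normalized replicate activation at least 10% and every replicate at or above 10%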
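Material: XiGFP fibroblasts, SV40-immortalized. Buffer or medium: DMEM plus 5-aza-dC sensitizer. Compound: single concentration per compound, delivered by pin transfer. Times: 3 days compound exposure. Controls: ellipticine 6 µM.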
Large screens that a line does not name were inactive.

CCOC(=O)c1c(CN2CCCCC2)n(C)c2cc(Br)c(O)c(CN(C)C)c12	none (no result: CaV13 ICDI inh, GSIS activator, Xi reactivation)
N#CC1=C(N)Oc2cc(O)ccc2C1c1ccncc1 (configuration not stated)	none (no result: CaV13 ICDI inh, GSIS activator, Xi reactivation)
CNc1nc(Cl)nc2c1ncn2-c1ccccc1	GSIS activator 87
COC(=O)c1ccc(CNC(=O)CSc2nc3ccccc3[nH]2)cc1	GSIS activator 79
Cc1nc(Cc2ccccc2)sc1CC#N	GSIS activator 42
CN1c2ccc(-c3ccccc3)cc2[C@H]2[C@H](CCN2C(=O)c2ccncc2)[C@H]1CO	none (no result: CaV13 ICDI inh, GAA850 FXN act)
Cc1cc(Br)c2c(c1)C1(OCCO1)C(=O)N2	GSIS activator 41
CNC[C@H](CC1CCCCC1)NC[C@H](Cc1ccccc1)NCCC12CC3CC(CC(C3)C1)C2	GSIS activator 649
CC(C)C[C@H](NC(=O)c1[nH]cnc1C(=O)N[C@@H](Cc1ccccc1)C(=O)OC(C)(C)C)C(=O)OC(C)(C)C	none
CCCCc1c(C)c2ccc(OCC(C)=O)cc2oc1=O	none (no result: GSIS activator, Xi reactivation)
CC(NC(=O)C(=O)N1CCOCC1)C(c1cccs1)N1CCN(c2ccccc2)CC1 (configuration not stated)	none
Cc1[nH]c2ccccc2c1/C=N/NC(=O)c1cccc([N+](=O)[O-])c1	none
O=C(COC(=O)Cc1ccc(F)cc1)NCCc1ccccc1	GSIS activator 43
COc1cccc(S(=O)(=O)N2C[C@@H](O)COC[C@@H]3O[C@@H](CC(=O)NCCCN4CCOCC4)CC[C@H]32)c1	none (no result: CaV13 ICDI inh, GAA850 FXN act)
CCN1[C@@H]2c3ccc(C4=CCCCC4)c(=O)n3C[C@H]1[C@H](CO)[C@H]2C(=O)N1CCCCC1	none (no result: CaV13 ICDI inh, GAA850 FXN act)
Cc1cc(SCC(=O)NCCN2C(=O)CSC2=O)nc2c(C)cccc12	GSIS activator 46 (no result: Xi reactivation)
O=C(C[C@@H]1C[C@@H]2c3cc(NC(=O)Nc4ccc(F)cc4)ccc3O[C@@H]2[C@@H](CO)O1)NC1CCCC1	none (no result: CaV13 ICDI inh, GAA850 FXN act)
COc1ccc(CCN=C(N)NS(=O)(=O)c2ccc(C)c(C)c2)cc1OC	GSIS activator 91
Cc1ccc(NC(=O)CNC(=O)c2sc3ccccc3c2Cl)nc1	GSIS activator 70
COc1ccc2c3c(n(C)c2c1)[C@H](CO)N(Cc1ccccc1)CC31CN(C)C1	none (no result: CaV13 ICDI inh, GAA850 FXN act)
COc1cc2nc(N3CCN(c4cc(C)ccc4C)CC3)nc(N)c2cc1OC	GSIS activator 221
COc1cc2nc(N3CCNCC3)nc(N)c2cc1OC	none (no result: GSIS activator, Xi reactivation)
Cc1cccc(CN(C)C[C@@H]2Oc3ncc(C#Cc4ccccc4)cc3C(=O)N([C@H](C)CO)C[C@@H]2C)c1	Xi reactivation 15 (no result: CaV13 ICDI inh, GAA850 FXN act)
CC(C)(O)C#Cc1cccc(-c2nc(C(=O)O)cc3c2[C@H](CCO)N(S(=O)C(C)(C)C)C3)c1 (some centres not stated)	none (no result: CaV13 ICDI inh, GAA850 FXN act)
CCOC(=O)c1sc2ncn(/N=C/c3cccnc3)c(=O)c2c1C	GSIS activator 52 (no result: Xi reactivation)
COC(=O)c1ccc(Cn2c(O)c(N=NC(N)=S)c3ccccc32)o1	GSIS activator 64
CN(C)C(=O)COC(=O)c1cccnc1Nc1ccccc1F	GSIS activator 80
COc1ccc(NC(=O)N2C[C@@H](O)COC[C@@H]3O[C@H](CC(=O)N4CCN(C)CC4)CC[C@H]32)cc1	none (no result: CaV13 ICDI inh, GAA850 FXN act)
O=C(NCCCNCc1ccccc1)c1ccncc1	none (no result: Xi reactivation)
C/C=C/c1ccc([C@H]2[C@H](CO)N(C(=O)CC)[C@H]2CN(C)S(C)(=O)=O)cc1	none (no result: CaV13 ICDI inh, GAA850 FXN act)
CCOCC(=O)Nc1c(C(=O)OCC)oc2ccccc12	GSIS activator 44 (no result: Xi reactivation)
C[C@@H]1CN([C@@H](C)CO)C(=O)Cc2cc(NS(C)(=O)=O)ccc2O[C@H]1CN(C)C(=O)Nc1ccc(F)cc1	none (no result: CaV13 ICDI inh, GAA850 FXN act)
COCCNc1nc(Oc2cncc(Cl)c2)c2sccc2n1	GSIS activator 55
CCNC(=O)Nc1ccc2c(c1)C(=O)N(C)[C@H]1CC[C@H](CC(=O)Nc3ccc(C)cc3)O[C@@H]1CO2	none (no result: CaV13 ICDI inh, GAA850 FXN act)
CCOc1ccc(CCNC(=O)COC(=O)c2cccc(S(=O)(=O)N(C)C)c2)cc1OCC	none
O=C(N/N=C/c1ccc(Br)s1)c1ccccc1[N+](=O)[O-]	none (no result: Xi reactivation)
COc1cccc(S(=O)(=O)Nc2ccc3c(c2)[C@H]2C[C@@H](CC(=O)NCc4cccc(F)c4)O[C@@H](CO)[C@H]2O3)c1	none (no result: CaV13 ICDI inh, GAA850 FXN act)
CC(=O)c1cc2c(ccc3ccccc32)oc1=O	CaV13 ICDI inh active
